Measured values published in article PMC4604364 (Antimicrobial Agents and Chemotherapy, 2015).
≈ marks a conversion by molar mass, not a printed value.

Columns and labels:
[1] = system: S. pneumoniae ATCC 700905 (ribosome protection, Tet M); assay: Microdilution MIC, S. pneumoniae Tet M; format: cell-based; conditions: Streptococcus pneumoniae, ATCC700905, read-out: MIC, S. pneumoniae Tet M
[2] = system: S. pneumoniae 157E (wild type, tetracycline susceptible); assay: Microdilution MIC, S. pneumoniae wild type; format: cell-based; conditions: Streptococcus pneumoniae, read-out: MIC, S. pneumoniae wild type
[3] = Pharmacokinetics in nonhuman primates; format: in vivo, Cynomolgus monkeys; conditions: for AUC / Cmax / Tmax / half-life / bioavailability: cynomolgus monkey, plasma
Procedure, shortened: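 Cynomolgus monkeys were dosed intravenously (infusion ending at 0.25 h) or orally. Plasma was sampled predose and at 0.25, 0.5, 1, 3, 5, 7, 16 and 24 h. Protein was precipitated with acetonitrile containing 0.1% formic acid, then centrifuged. The supernatant was dried, reconstituted in methanol-water (1:1) and quantified by LC-MS/MS. PK parameters came from noncompartmental analysis.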

[4] = system: E. faecalis JH2-2 (wild type, tetracycline susceptible); assay: Microdilution MIC, E. faecalis wild type; format: cell-based; conditions: Enterococcus faecalis, read-out: MIC, E. faecalis wild type
[5] = system: E. faecium 494 (Tet M plus Tet L); assay: Microdilution MIC, E. faecium Tet M + L; format: cell-based; conditions: Enterococcus faecium, read-out: MIC, E. faecium Tet M + L
[6] = system: E. faecalis JH2-2(pAM211) (ribosome protection, Tet M); assay: Microdilution MIC, E. faecalis Tet M; format: cell-based; conditions: Enterococcus faecalis, read-out: MIC, E. faecalis Tet M
S. aureus MRSA 5 (Tet M) [7] = assay: Serum MIC, S. aureus MRSA 5; format: cell-based; conditions: Staphylococcus aureus, read-out: S. aureus MRSA 5 (Tet M) serum MIC, None
[8] = system: S. aureus MRSA 5 (MRSA, ribosome protection, Tet M); assay: Microdilution MIC, S. aureus Tet M; format: cell-based; conditions: Staphylococcus aureus, read-out: MIC, S. aureus Tet M
[9] = system: S. aureus RN450 (wild type, tetracycline susceptible); assay: Microdilution MIC, S. aureus wild type; format: cell-based; conditions: Staphylococcus aureus, read-out: MIC, S. aureus wild type
[10] = system: Gram-positive screening panel organisms (S. aureus, Enterococcus spp., S. pneumoniae); assay: MIC ranges over the Gram-positive screening panel; format: cell-based; conditions: read-out: MIC range against resistant organisms
S. aureus MRSA 5 (Tet M) [11] = assay: S. aureus MRSA 5 thigh wound infection model in mice; format: in vivo; conditions: 24 h after single subcutaneous injection of 20 mg/kg
[12] = system: E. faecalis JH2-2(pMV158) (tetracycline efflux, Tet L); assay: Microdilution MIC, E. faecalis Tet L; format: cell-based; conditions: Enterococcus faecalis, read-out: MIC, E. faecalis Tet L
[13] = system: S. aureus RN4250 (tetracycline efflux, Tet K); assay: Microdilution MIC, S. aureus Tet K; format: cell-based; conditions: Staphylococcus aureus, read-out: MIC, S. aureus Tet K

| MIC [1] [µg/mL] | MIC [2] [µg/mL] | AUC ([3]; po, 5 mg/kg) [ng·h/mL] | Cmax ([3]; po, 5 mg/kg) [ng/mL] | Tmax ([3]; po, 5 mg/kg) [h] | bioavailability ([3]; po, 5 mg/kg) [%] | half-life ([3]; po, 5 mg/kg) [h] | MIC [4] [µg/mL] | MIC [5] [µg/mL] | MIC [6] [µg/mL] | MIC (S. aureus MRSA 5 (Tet M) [7]) [µg/mL] | MIC [8] [µg/mL] | MIC [9] [µg/mL] | MIC [12] [µg/mL] | MIC [13] [µg/mL] | AUC ([3]; iv, 5 mg/kg) [ng·h/mL] | Cmax ([3]; iv, 5 mg/kg) [ng/mL] | Tmax ([3]; iv, 5 mg/kg) [h] | half-life ([3]; iv, 5 mg/kg) [h] | Compound | reduction of colony count relative to untreated control animals (S. aureus MRSA 5 (Tet M) [11]) [log10] | other results |
| --- | --- | --- | --- | --- | --- | --- | --- | --- | --- | --- | --- | --- | --- | --- | --- | --- | --- | --- | --- | --- | --- |
| 8 (≈ 17.5 µM) | < 0.06 | 22100 | 2200 | 3 | 80 | 7 | 0.5 (≈ 1.09 µM) | 16 | 16 (≈ 35 µM) | 2 (≈ 4.37 µM) | 2 (≈ 4.37 µM) | 0.25 (≈ 0.546 µM) | 0.5 (≈ 1.09 µM) | 0.5 (≈ 1.09 µM) | 27600 | 14800 | 0.1 | 10.4 | CN(C)c1ccc(O)c2c1C[C@H]1C[C@H]3[C@H](N(C)C)C(O)=C(C(N)=O)C(=O)[C@@]3(O)C(O)=C1C2=O [Minocycline, minocycline] | 0.98 | – |
| 32 (≈ 72 µM) | < 0.06 | – | – | – | – | – | 0.25 (≈ 0.563 µM) | > 64 | > 64 | – | 32 (≈ 72 µM) | < 0.06 | 64 (≈ 144 µM) | > 64 | – | – | – | – | CN(C)[C@@H]1C(O)=C(C(N)=O)C(=O)[C@@]2(O)C(O)=C3C(=O)c4c(O)cccc4[C@@](C)(O)[C@H]3C[C@@H]12 [Tetracycline, tetracycline] | – | – |
| < 0.06 | < 0.06 | 500 | 40 | 4 | 3.1 | 3.4 | 0.5 (≈ 0.854 µM) | 0.5 | 0.5 (≈ 0.854 µM) | 0.25 (≈ 0.427 µM) | 0.25 (≈ 0.427 µM) | 0.25 (≈ 0.427 µM) | 0.5 (≈ 0.854 µM) | 0.5 (≈ 0.854 µM) | 16300 | 23200 | 0.2 | 10.9 | CN(C)c1cc(NC(=O)CNC(C)(C)C)c(O)c2c1C[C@H]1C[C@H]3[C@H](N(C)C)C(O)=C(C(N)=O)C(=O)[C@@]3(O)C(O)=C1C2=O [Tigecycline, tigecycline] | – | – |
| 0.25 (≈ 0.173 µM) | 0.25 (≈ 0.173 µM) | – | – | – | – | – | 1 (≈ 0.69 µM) | > 64 | 1 (≈ 0.69 µM) | 0.5 (≈ 0.345 µM) | 0.5 (≈ 0.345 µM) | 0.5 (≈ 0.345 µM) | 1 (≈ 0.69 µM) | 0.25 (≈ 0.173 µM) | – | – | – | – | CN[C@H](CC(C)C)C(=O)N[C@H]1C(=O)N[C@@H](CC(N)=O)C(=O)N[C@H]2C(=O)N[C@H]3C(=O)N[C@H](C(=O)N[C@H](C(=O)O)c4cc(O)cc(O)c4-c4cc3ccc4O)[C@H](O)c3ccc(c(Cl)c3)Oc3cc2cc(c3O[C@@H]2O[C@H](CO)[C@@H](O)[C@H](O)[C@H]2O[C@H]2C[C@](C)(N)[C@H](O)[C@H](C)O2)Oc2ccc(cc2Cl)[C@H]1O [Vancomycin] | – | – |

| Compound | MIC [1] [µg/mL] | MIC [2] [µg/mL] | AUC ([3]; po, 5 mg/kg) [ng·h/mL] | Cmax ([3]; po, 5 mg/kg) [ng/mL] | Tmax ([3]; po, 5 mg/kg) [h] | bioavailability ([3]; po, 5 mg/kg) [%] | half-life ([3]; po, 5 mg/kg) [h] | MIC [4] [µg/mL] | MIC [5] [µg/mL] | MIC [6] [µg/mL] | MIC (S. aureus MRSA 5 (Tet M) [7]) [µg/mL] | MIC [8] [µg/mL] | MIC [9] [µg/mL] | MIC [12] [µg/mL] | MIC [13] [µg/mL] | AUC ([3]; iv, 5 mg/kg) [ng·h/mL] | Cmax ([3]; iv, 5 mg/kg) [ng/mL] | Tmax ([3]; iv, 5 mg/kg) [h] | half-life ([3]; iv, 5 mg/kg) [h] | reduction of colony count relative to untreated control animals (S. aureus MRSA 5 (Tet M) [11]) [log10] | other results |
| --- | --- | --- | --- | --- | --- | --- | --- | --- | --- | --- | --- | --- | --- | --- | --- | --- | --- | --- | --- | --- | --- |
| CN(C)c1cc(CNCC(C)(C)C)c(O)c2c1C[C@H]1C[C@H]3[C@H](N(C)C)C(O)=C(C(N)=O)C(=O)[C@@]3(O)C(O)=C1C2=O [Compound 27, 9-neopentylaminomethylminocycline] | < 0.06 | < 0.06 | 5300 | 410 | 2.3 | 31 | 11.1 | 0.25 (≈ 0.449 µM) | 0.5 | 0.5 (≈ 0.898 µM) | 0.25 (≈ 0.449 µM) | 0.25 (≈ 0.449 µM) | 0.25 (≈ 0.449 µM) | 0.5 (≈ 0.898 µM) | 0.25 (≈ 0.449 µM) | – | – | – | – | 2.49 to 3.11 | tolerability after intravenous infusion ([3]; Cynomolgus monkeys): well tolerated; AUC ([3]; iv, 2.6 mg/kg): 9000 ng·h/mL; Cmax ([3]; iv, 2.6 mg/kg): 1880 ng/mL; Tmax ([3]; iv, 2.6 mg/kg): 0.2 h; half-life ([3]; iv, 2.6 mg/kg): 14.4 h; oral plasma exposure relative to tigecycline ([3]; oral administration, monkeys): 10 fold; MIC [10]: 0.06 to 0.5 µg/mL (≈ 0.108 to 0.898 µM) |
